Results as given in paper PMC3433230 (Journal of biomolecular screening, 2009).
pEC50: −log10 of the molar value.

Experiments:
[1] = system: Cdc42wt, Rac1wt, Rac1Q61L, Rab2 wt, Rab7wt, and H-Ras wt (GST-GTPases); assay: Multiplexed primary screen, flow cytometry bead-based BODIPY-FL-GTP binding; conditions: 10 μM compound, 100 nM BODIPY-FL-GTP, 1 mM EDTA
In short: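 Each GST-GTPase (1 μM) is loaded overnight at 4°C onto its own red-intensity GSH-bead set. Beads are washed in NP-HPSE with 0.1% BSA and 1 mM DTT, then pooled, about 2000 beads per GTPase per well. Test compound is added at 10 μM (1% DMSO), with BODIPY-FL-GTP from a 200 nM stock. Plates rotate 40–45 min at 4°C and are read by HyperCyt flow cytometry. FL8 identifies bead sets; median FL1 (530 nm) gives binding. Hits exceed 20% change from baseline. Controls are DMSO and 0.5 mM unlabelled GTP.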

H-Ras and Rab proteins = assay: Dose response of BODIPY-FL-GTP binding, 1 mM EDTA; conditions: 10^−4 M compound
In short: (§1)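 GST-GTPases are coupled overnight at 4°C to colour-coded GSH-beads at 1 μM each. Beads are run as a multiplex (Rab7 wt, Rab2 wt, H-Ras wt, H-RasG12V, Cdc42 wt, Cdc42Q61L). […] Buffer contains 1 mM EDTA. Test compound is a 9-point 1:3 series, final 10 nM–100 μM. Binding of 100 nM (final) BODIPY-FL-GTP is read by flow cytometry, in triplicate.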

[2] = system: Rac1 wt, Rac1Q61L, Rac2 wt, RhoA wt and RhoAL63, Cdc42 wt, Cdc42Q61L and Ral wt; assay: Eight-plex dose response of BODIPY-FL-GTP binding, 1 mM MgCl2; conditions: 1 mM MgCl2, 100 nM BODIPY-FL-GTP
In short: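 Buffer is NP-HPS with 1 mM MgCl2. Binding of 100 nM BODIPY-FL-GTP is measured by flow cytometry with or without a 9-point 1:3 test-compound series (final 10 nM–100 μM). Each series is run in triplicate.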

Wild-type GST-Cdc42 = Wild-type GST-Cdc42 (Homo sapiens, UniProt P60953); assay: Real-time GTP-binding kinetic assay by flow cytometry
In short: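 GST-Cdc42 wt (4 μM) is bound to GSH-beads overnight at 4°C. Nucleotide is stripped with 10 mM EDTA for 20 min at 30°C, then beads are washed and resuspended in NP-HPS with 1 mM EDTA, 1 mM DTT and 0.1% BSA. Beads are preincubated 2 min with 1% DMSO or 10 μM test compound. Ice-cold BODIPY-FL-GTP (6.5–200 nM) is added, and association is followed 3 min by kinetic-mode flow cytometry (n=4). Bound signal at 3 min versus GTP concentration is curve-fitted.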

Rac1 [3] = target: T1, Rac1 (Mus musculus, UniProt P63001); assay: Rac activation assay; assay type: cell-based
In short: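 Swiss 3T3 cells are serum-starved overnight, then treated 20–30 min with 1% DMSO or 10 μM test compound. Some cells are then given 10 ng/ml EGF for 2 min; EGF alone is the positive control.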

GST-Rac1 = GST-Rac1 (Homo sapiens, UniProt P63000); assay: In vitro bead based assay of Rac1 binding to fluorescent GTP; conditions: 10 μM compound, 100 nM fluorescent GTP
Rac1 [4] = target: T1, Rac1; assay: G-LISA assay for active Rac in Swiss 3T3 cells; assay type: cell-based; conditions: for blocking EGF-stimulated Rac activation: concentrations of 1 μM or less
RBL-2H3 cells [5] = assay: Rhodamine-phalloidin staining and confocal microscopy of RBL-2H3 cells; assay type: cell-based, Rat; conditions: 10 μM, DNP/BSA 1 μg/ml
In short: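 RBL-2H3 cells on coverslips are cultured overnight with or without 10 μM test compound; stimulated cells get 1 μg/ml DNP-BSA for 30 min. Cells are fixed in 3% paraformaldehyde, permeabilised 5 min in 0.1% Triton X-100, blocked 1 h in 1% BSA and stained 1 h with rhodamine-phalloidin, all at room temperature. Confocal x-y and x-z views are collected.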

Swiss 3T3 cells = assay: Stress fiber formation in EGF treated Swiss 3T3 cells; assay type: cell-based; conditions: 10 μM, 30 min pre-treatment, 10 ng/ml EGF
In short: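 Quiescent, serum-starved Swiss 3T3 fibroblasts are treated 30 min with 10 μM test compound or DMSO, then stimulated with 10 ng/ml EGF for 2 min. Cells are imaged for actin stress fibres.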

RBL-2H3 cells [6] = assay: Live cell microscopy of RBL-2H3 cells; assay type: cell-based, Rat; conditions: 10 μM; for cell shape changes in response to ligand-mediated activation: 1 μg/ml DNP/BSA, IgE primed cells
RBL-2H3 cells [7] = assay: β-Hexosaminidase secretion measurements in RBL-2H3 cells; assay type: cell-based, Rat
In short: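 RBL-2H3 cells are primed overnight with IgE, washed and incubated 1 h with test compound in Tyrode's buffer. Supernatant is sampled for spontaneous β-hexosaminidase release. Cells are then activated with DNP/BSA (0.1 μg/ml) for 30 min at 37°C. Release is expressed as percent of total enzyme from Triton X-100-lysed cells.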

NIH 3T3 fibroblasts = NIH 3T3 fibroblasts ref 30; cited from earlier work
Cdc42 = Cdc42 (Homo sapiens, UniProt P60953); assay: Dose response of BODIPY-FL-GTP binding, 1 mM EDTA
In short: as §1

[8] = 10 μM inhibitor, 6.5–200 nM BODIPY-GTP

Chain of Wild-type GST-Cdc42 (P60953 whole entry): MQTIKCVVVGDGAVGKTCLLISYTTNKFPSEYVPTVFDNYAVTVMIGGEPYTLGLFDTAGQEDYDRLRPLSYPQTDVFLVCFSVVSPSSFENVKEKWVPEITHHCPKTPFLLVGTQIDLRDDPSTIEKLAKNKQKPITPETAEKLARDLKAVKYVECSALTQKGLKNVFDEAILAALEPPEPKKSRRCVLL
Chain of Cdc42 (P60953 whole entry): as above

O=C(C#Cc1ccccc1)c1cccc([N+](=O)[O-])c1 [MLS000532223, 1-(3-nitrophenyl)-3-phenyl-2-propyn-1-one]
effect on BODIPY-FL-GTP binding to the tested GTPases, primary screen [1]: inhibitory effect
inhibition of BODIPY-FL-GTP binding (H-Ras and Rab proteins): < 20%
effect on BODIPY-FL-GTP binding in the presence of Mg2+ [2]: inhibited the activity of all tested GTPases of the Rho and Ral families
effect on Bmax of GTP-binding (Wild-type GST-Cdc42; [8]): decreased
effect on affinity of GTP to wild type Cdc42 (Wild-type GST-Cdc42; [8]): remained constant
reversibility of activity (Wild-type GST-Cdc42; data not shown): not reversible
growth factor induced activation of Rac1 (Rac1 [3]; 10 μM pretreatment, 10 ng/ml EGF for 2 min): completely inhibited
low level of active Rac1 in serum starved cells (Rac1 [3]; 10 μM, 30 min pretreatment, no EGF): completely abolished
inhibition of BODIPY-FL-GTP binding to GST-Rac1 (GST-Rac1): similar
inhibition of EGF stimulated activation of Rac1 (Rac1 [4]; 3–10 μM, 1 h, then 10 ng/ml EGF 2 min): effectively inhibited
blocking EGF-stimulated Rac activation (Rac1 [4]): Neither compound was effective
cell shape and F-actin after cross-linking of IgE receptors (RBL-2H3 cells [5]): failed to flatten
formation of stress fibers upon EGF stimulation (Swiss 3T3 cells): completely inhibited
cell shape changes in response to ligand-mediated activation (RBL-2H3 cells [6]): completely abrogated
morphology of resting cells (RBL-2H3 cells [6]; no ligand): no change in morphology
toxicity to cells (RBL-2H3 cells [7]; 10 μM): not toxic
spontaneous β-hexosaminidase secretion, absence of ligand stimulation (RBL-2H3 cells [7]; 10 μM, 1 h): no β-hexosaminidase secretion
reduction of β-hexosaminidase secretion in ligand-stimulated cells (RBL-2H3 cells [7]; 10 μM, DNP/BSA): 50%

O=c1cc(CN2CCOCC2)occ1OCCCCCSc1ccnc2cc(C(F)(F)F)ccc12 [EHT1864, reference compound]
cell shape changes in response to ligand-mediated activation (RBL-2H3 cells [6]): failed to inhibit
inhibition of β-hexosaminidase secretion in response to ligand-stimulation (RBL-2H3 cells [7]; 10 μM): failed to inhibit
lamellipodia formation following platelet derived growth factor stimulation (NIH 3T3 fibroblasts): blocked

CCN(CC)CCCC(C)Nc1nc(C)cc(Nc2ccc3nc(C)cc(N)c3c2)n1 (centres unmarked) [NSC23766, reference compound]
blocking EGF-stimulated Rac activation (Rac1 [4]): Neither compound was effective
inhibition of EGF stimulated activation of Rac1 (Rac1 [4]; doses up to 50 μM): more modest inhibition
cell shape changes in response to ligand-mediated activation (RBL-2H3 cells [6]): failed to inhibit
toxicity to RBL-2H3 cells (RBL-2H3 cells [7]; 50 μM): toxic
spontaneous β-hexosaminidase release (RBL-2H3 cells [7]; 50 μM (Fig. 7A), 1 h): extensive

NS(=O)(=O)c1ccc(N2N=C(c3ccccc3)CC2c2ccccc2)cc1 (centres unmarked) [MLS000573151, 4-[3,5-di(phenyl)-4,5-dihydropyrazol-1-yl]benzenesulfonamide]
effect on BODIPY-FL-GTP binding to the tested GTPases, primary screen [1]: Cdc42 specific inhibitor
pEC50 (Cdc42): ~5.70
effect on BODIPY-FL-GTP binding in the presence of Mg2+ [2]: specific for Cdc42
